From ChEMBL document CHEMBL3351800, “Combination of 2-methoxy-3-phenylsulfonylaminobenzamide and 2-aminobenzothiazole to discover novel anticancer agents” (Bioorg Med Chem, 2014)
Calls of active or inactive are those of the source. No cut-off for these calls is given here.

tested on: MCF7; assay: Antiproliferative activity against human MCF7 cells […] by MTT assay; format: functional, cell-based; conditions: not given

Row | Structure (SMILES) | IC50
1 | COc1c(NS(=O)(=O)c2ccc(F)cc2)cc(-c2ccc3nc(NC(C)=O)sc3n2)cc1C(N)=O | 12.5 µM
2 | COc1c(NS(=O)(=O)c2ccc(F)cc2)cc(-c2ccc3nc(NC(=O)C4CC4)sc3c2)cc1C(N)=O | 1.58 µM
3 | COc1c(NS(=O)(=O)c2ccc(F)cc2)cc(-c2ccc3nc(NC(C)=O)sc3c2)cc1C(N)=O | 0.5 µM
4 | COc1c(NS(=O)(=O)c2ccc(F)cc2)cc(-c2ccc3nc(NC(=O)C4CC4)sc3n2)cc1C(N)=O | 22.1 µM
5 | CC(=O)Nc1nc2ccc(-c3cnc(Cl)c(NS(=O)(=O)c4ccc(F)cc4)c3)cc2s1 | 0.52 µM
6 | Cn1c(=O)n(-c2ccc(C(C)(C)C#N)cc2)c2c3cc(-c4cnc5ccccc5c4)ccc3ncc21 [DACTOLISIB] | 0.55 µM
7 | NC(=O)c1cc(-c2ccc3nc(NC(=O)C4CC4)sc3c2)cc(NS(=O)(=O)c2ccc(F)cc2)c1Cl | > 50 µM
8 | COc1c(NS(=O)(=O)c2ccc(F)cc2)cc(-c2ccc3nc(NC4CC4)sc3n2)cc1C(N)=O | 33.1 µM

tested on: not listed separately; assay: Antitumor activity against human HCT116 cells xenografted in BALB/C mouse assessed as reduction in tumor volume at 10 mg/kg, po dosed once daily for 14 days; format: functional; conditions: HCT-116, 336 h
In short: (§1)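 Male BALB/C nude mice (SPF, 18-20 g) received 3×10^6 HCT-116 cells subcutaneously in the flank. At 100 mm³ tumours, animals were randomised (8 controls, 5 per drug group). Compound given orally in NMP/PEG300 (1:9) once daily for 14 days; controls got vehicle. Tumour volume (length × width × width/2) recorded every 3-4 days. Sacrifice on day 26, inhibition ratios from tumour volume and weight. Mean ± standard error.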

Row | Structure (SMILES) | inhibition in vivo at 10 mg/kg
9 | COc1c(NS(=O)(=O)c2ccc(F)cc2)cc(-c2ccc3nc(NC(C)=O)sc3c2)cc1C(N)=O | 40.1%

tested on: HCT-116; assay: Inhibition of PI3K/Akt signalling in human HCT116 cells assessed as reduction in AKT Ser473 phosphorylation at 1 uM after 1 hr by Western blot method; format: cell-based; conditions: not given
In short: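 HCT-116 cells seeded at 1×10^6/well in DMEM with 10% FBS and grown 16 h at 37 °C. Exposed to compound or DMSO for 1 h at 37 °C, then lysed in ice-cold buffer and clarified at 12000 rpm, 20 min, 4 °C. Protein measured by BCA and run on SDS-PAGE. Immunoblotted for AKT, p-Ser473 AKT and β-actin, with chemiluminescent detection and densitometry. Three independent experiments, each in duplicate.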

Row | Structure (SMILES) | inhibition
10 | COc1c(NS(=O)(=O)c2ccc(F)cc2)cc(-c2ccc3nc(NC(C)=O)sc3c2)cc1C(N)=O | Active
11 | Cn1c(=O)n(-c2ccc(C(C)(C)C#N)cc2)c2c3cc(-c4cnc5ccccc5c4)ccc3ncc21 [DACTOLISIB] | Active

tested on: Mus musculus; assay: Toxicity in human HCT116 cells xenografted BALB/C mouse assessed as weight loss at 30 mg/kg, po dosed once daily for 14 days; format: organism-based, HCT-116; set-up: dose 30 mg/kg, route oral; conditions: in vivo, 336 h
In short: (§2)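 Male BALB/C nude mice (18-20 g) carried subcutaneous flank HCT-116 xenografts (3×10^6 cells), randomised at 100 mm³. Compound dosed orally in NMP/PEG300 (1:9) once daily for 14 days; controls got vehicle alone. Body weight recorded every 3-4 days until sacrifice on day 26.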

Row | Structure (SMILES) | Activity
12 | Cn1c(=O)n(-c2ccc(C(C)(C)C#N)cc2)c2c3cc(-c4cnc5ccccc5c4)ccc3ncc21 [DACTOLISIB] | Toxic

tested on: not listed separately; assay: Antiproliferative activity against human U87MG cells after 72 hrs by MTT assay; format: functional, cell-based, U-87MG ATCC; conditions: U-87 MG
In short: (§3)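 Cells kept as monolayers in DMEM with 10% FBS, 5% CO2, 37 °C. Seeded at 3000-5000 cells/well, grown 24 h before dosing. Treated with 100.0, 10.0, 1.0, 0.1 and 0.01 μM of compound for 48 h. MTT (5 mg/ml in medium) added for 4 h, formazan pelleted, dissolved in DMSO, OD read at 490 nm. IC50 derived from inhibition ratios. Three separate experiments, each in triplicate.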

Row | Structure (SMILES) | IC50
13 | COc1c(NS(=O)(=O)c2ccc(F)cc2)cc(-c2ccc3nc(NC(C)=O)sc3n2)cc1C(N)=O | 21.7 µM
14 | COc1c(NS(=O)(=O)c2ccc(F)cc2)cc(-c2ccc3nc(NC(=O)C4CC4)sc3c2)cc1C(N)=O | 2.87 µM
15 | COc1c(NS(=O)(=O)c2ccc(F)cc2)cc(-c2ccc3nc(NC(C)=O)sc3c2)cc1C(N)=O | 4.75 µM
16 | COc1c(NS(=O)(=O)c2ccc(F)cc2)cc(-c2ccc3nc(NC(=O)C4CC4)sc3n2)cc1C(N)=O | 20.5 µM
17 | COc1c(NS(=O)(=O)C2CC2)cc(-c2ccc3nc(NC(=O)C4CC4)sc3c2)cc1C(N)=O | 8.22 µM
18 | CC(=O)Nc1nc2ccc(-c3cnc(Cl)c(NS(=O)(=O)c4ccc(F)cc4)c3)cc2s1 | 2.79 µM
19 | Cn1c(=O)n(-c2ccc(C(C)(C)C#N)cc2)c2c3cc(-c4cnc5ccccc5c4)ccc3ncc21 [DACTOLISIB] | 2.34 µM
20 | NC(=O)c1cc(-c2ccc3nc(NC(=O)C4CC4)sc3c2)cc(NS(=O)(=O)c2ccc(F)cc2)c1Cl | 17.9 µM
21 | COc1c(NS(=O)(=O)c2ccc(F)cc2)cc(-c2ccc3nc(NC4CC4)sc3n2)cc1C(N)=O | 41.7 µM

tested on: Mus musculus; assay: Toxicity in human HCT116 cells xenografted BALB/C mouse assessed as weight loss at 10 to 30 mg/kg, po dosed once daily for 14 days; format: organism-based, HCT-116; set-up: dose 10-30 mg/kg, route oral; conditions: in vivo, 336 h; in short: as §2

Row | Structure (SMILES) | Activity
22 | COc1c(NS(=O)(=O)c2ccc(F)cc2)cc(-c2ccc3nc(NC(C)=O)sc3c2)cc1C(N)=O | Non-toxic

tested on: not listed separately; assay: Antiproliferative activity against human HCT116 cells […] by MTT assay; format: functional, cell-based; conditions: HCT-116

Row | Structure (SMILES) | IC50
23 | NC(=O)c1cc(NS(=O)(=O)c2ccc(F)cc2)cc(-c2ccc3nc(NC(=O)C4CC4)sc3c2)c1 | > 50 µM
24 | COc1c(NS(=O)(=O)c2ccc(F)cc2)cc(-c2ccc3nc(NC(C)=O)sc3n2)cc1C(N)=O | 4.25 µM
25 | COc1c(NS(=O)(=O)c2ccc(F)cc2)cc(-c2ccc3nc(NC(C)=O)nn3c2)cc1C(N)=O | 25.4 µM
26 | COc1c(NS(=O)(=O)C2CC2)cc(-c2ccc3nc(NC(C)=O)nn3c2)cc1C(N)=O | 36.3 µM
27 | COc1c(NS(=O)(=O)c2ccc(C)cc2)cc(-c2ccc3nc(NC(C)=O)nn3c2)cc1C(N)=O | 27.3 µM
28 | COc1c(NS(=O)(=O)c2ccc(F)cc2)cc(-c2ccc3nc(NC(=O)C4CC4)sc3c2)cc1C(N)=O | 2.01 µM
29 | CCOC(=O)CNc1nc2ccc(-c3cc(NS(=O)(=O)c4ccc(F)cc4)c(OC)c(C(N)=O)c3)cc2s1 | > 50 µM
30 | COc1c(NS(=O)(=O)c2ccc(F)cc2)cc(-c2ccc3nc(NC(C)=O)sc3c2)cc1C(N)=O | 1.95 µM
31 | COc1c(NS(=O)(=O)c2ccc(F)cc2)cc(-c2ccn3nc(NC(=O)C4CC4)nc3c2)cc1C(N)=O | > 50 µM
32 | COc1c(NS(=O)(=O)c2ccc(Cl)cc2)cc(-c2ccc3nc(NC(C)=O)nn3c2)cc1C(N)=O | 31.7 µM
33 | CC(=O)Nc1nc2ccc(-c3cc(NS(=O)(=O)c4ccc(F)cc4)c(Cl)c(C(N)=O)c3)cn2n1 | > 50 µM
34 | COc1c(NS(=O)(=O)c2ccc(F)cc2)cc(-c2ccn3nc(NC(C)=O)nc3c2)cc1C(N)=O | 32.6 µM
35 | COc1c(NS(=O)(=O)c2ccc(F)cc2)cc(-c2ccc3nc(NC(=O)C4CC4)sc3n2)cc1C(N)=O | 2.5 µM
36 | COc1c(NS(=O)(=O)c2ccc(F)cc2)cc(-c2ccc3nc(NC4CC4)sc3c2)cc1C(N)=O | > 50 µM
37 | COc1c(NS(=O)(=O)c2ccc(F)cc2)cc(-c2ccc3nc(NC(=O)C4CC4)nn3c2)cc1C(N)=O | 43.5 µM
38 | COc1c(NS(=O)(=O)C2CC2)cc(-c2ccc3nc(NC(=O)C4CC4)sc3c2)cc1C(N)=O | 14.5 µM
39 | CC(=O)Nc1nc2ccc(-c3cnc(Cl)c(NS(=O)(=O)c4ccc(F)cc4)c3)cc2s1 | 0.51 µM
40 | Cn1c(=O)n(-c2ccc(C(C)(C)C#N)cc2)c2c3cc(-c4cnc5ccccc5c4)ccc3ncc21 [DACTOLISIB] | 0.32 µM
41 | NC(=O)c1cc(-c2ccc3nc(NC(=O)C4CC4)sc3c2)cc(NS(=O)(=O)c2ccc(F)cc2)c1Cl | 11.4 µM
42 | COc1c(NS(=O)(=O)c2ccc(F)cc2)cc(-c2ccc3nc(NC4CC4)sc3n2)cc1C(N)=O | 35.7 µM
43 | COc1c(NS(=O)(=O)c2ccc(F)cc2)cc(-c2ccn3nc(N)nc3c2)cc1C(N)=O | > 50 µM

tested on: A549; assay: Antiproliferative activity against human A549 cells after 72 hrs by MTT assay; format: functional, cell-based; conditions: A549, 72 h; in short: as §3

Row | Structure (SMILES) | IC50
44 | COc1c(NS(=O)(=O)c2ccc(F)cc2)cc(-c2ccc3nc(NC(C)=O)sc3n2)cc1C(N)=O | 4.31 µM
45 | COc1c(NS(=O)(=O)c2ccc(F)cc2)cc(-c2ccc3nc(NC(=O)C4CC4)sc3c2)cc1C(N)=O | 6.34 µM
46 | COc1c(NS(=O)(=O)c2ccc(F)cc2)cc(-c2ccc3nc(NC(C)=O)sc3c2)cc1C(N)=O | 1.7 µM
47 | COc1c(NS(=O)(=O)c2ccc(F)cc2)cc(-c2ccc3nc(NC(=O)C4CC4)sc3n2)cc1C(N)=O | 8.05 µM
48 | COc1c(NS(=O)(=O)C2CC2)cc(-c2ccc3nc(NC(=O)C4CC4)sc3c2)cc1C(N)=O | 46.3 µM
49 | CC(=O)Nc1nc2ccc(-c3cnc(Cl)c(NS(=O)(=O)c4ccc(F)cc4)c3)cc2s1 | 0.2 µM
50 | Cn1c(=O)n(-c2ccc(C(C)(C)C#N)cc2)c2c3cc(-c4cnc5ccccc5c4)ccc3ncc21 [DACTOLISIB] | 0.1 µM
51 | NC(=O)c1cc(-c2ccc3nc(NC(=O)C4CC4)sc3c2)cc(NS(=O)(=O)c2ccc(F)cc2)c1Cl | > 50 µM
52 | COc1c(NS(=O)(=O)c2ccc(F)cc2)cc(-c2ccc3nc(NC4CC4)sc3n2)cc1C(N)=O | 30.2 µM

tested on: not listed separately; assay: Antitumor activity against human HCT116 cells xenografted in BALB/C mouse assessed as reduction in tumor volume at 30 mg/kg, po dosed once daily for 14 days; format: functional; conditions: HCT-116, 336 h; in short: as §1

Row | Structure (SMILES) | inhibition in vivo at 30 mg/kg
53 | COc1c(NS(=O)(=O)c2ccc(F)cc2)cc(-c2ccc3nc(NC(C)=O)sc3c2)cc1C(N)=O | 46.9%
54 | Cn1c(=O)n(-c2ccc(C(C)(C)C#N)cc2)c2c3cc(-c4cnc5ccccc5c4)ccc3ncc21 [DACTOLISIB] | 24.2%
